Publication PMC11040699 (JACS Au, 2024)
Entries after “also recorded” stand apart in the source; their conditions may differ. Residues, ends and D or L forms follow the SMILES beside them. No end group written: not given here. *: point of attachment. Acetyl(9-fluorenyl) = O=C(CC1c2ccccc2-c2ccccc21)*

T1: recombinant mouse α-Klotho (mKlotho) (Mus musculus, UniProt O35082)
T1 sequence (O35082 35-960): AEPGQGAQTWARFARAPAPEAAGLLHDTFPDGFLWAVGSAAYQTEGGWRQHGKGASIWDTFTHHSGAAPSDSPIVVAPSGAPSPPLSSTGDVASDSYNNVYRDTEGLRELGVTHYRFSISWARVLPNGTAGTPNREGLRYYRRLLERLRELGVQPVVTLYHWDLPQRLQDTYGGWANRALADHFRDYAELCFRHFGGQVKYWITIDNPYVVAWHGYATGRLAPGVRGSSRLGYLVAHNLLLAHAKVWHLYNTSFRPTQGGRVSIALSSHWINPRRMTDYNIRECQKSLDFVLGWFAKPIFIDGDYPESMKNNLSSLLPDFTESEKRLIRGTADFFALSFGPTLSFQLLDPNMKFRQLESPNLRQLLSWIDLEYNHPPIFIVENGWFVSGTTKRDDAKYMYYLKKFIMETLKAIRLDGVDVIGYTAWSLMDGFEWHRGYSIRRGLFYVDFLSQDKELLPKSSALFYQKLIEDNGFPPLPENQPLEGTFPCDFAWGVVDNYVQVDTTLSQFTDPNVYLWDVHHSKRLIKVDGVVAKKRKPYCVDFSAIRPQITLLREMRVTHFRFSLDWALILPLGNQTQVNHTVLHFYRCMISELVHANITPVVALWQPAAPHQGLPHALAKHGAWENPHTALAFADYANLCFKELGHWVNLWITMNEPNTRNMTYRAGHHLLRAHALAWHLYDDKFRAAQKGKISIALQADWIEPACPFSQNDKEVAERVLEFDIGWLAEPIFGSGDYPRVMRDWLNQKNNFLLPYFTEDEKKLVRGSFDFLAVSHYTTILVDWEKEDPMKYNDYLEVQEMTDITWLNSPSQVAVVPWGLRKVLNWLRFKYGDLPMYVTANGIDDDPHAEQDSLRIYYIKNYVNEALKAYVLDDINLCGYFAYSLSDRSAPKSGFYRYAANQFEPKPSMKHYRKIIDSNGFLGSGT

B1: K4 (peptide)
peptide: fluorenyl-ASDPLGVVRPRA
B2: K12 (peptide)
peptide: fluorenyl-ASDPLGVVRGRA
B3: K17 (peptide)
peptide: fluorenyl-ASDPLGVVRGRAR
modifications: not fully specified (C-terminus)
B4: Pep-10 (peptide)
peptide: PMASDPLGVVRPRARM
B5: K1 (peptide)
peptide: fluorenyl-PMASDPLGVVRPRARM
B6: fibroblast growth factor 23 (ligand)
chain: YPNASPLLGSSWGGLIHLYTATARNSYHLQIHKNGHVDGAPHQTIYSALMIRSEDAGFVVITGVMSRRYLCMDFRGNIFGSHYFDPENCRFQHQTLENGYDVYHSPQYHFLVSLGRAKRAFLPGMNPPPYSQFLSRRNEIPLIHFNTPIPRRHTRSAEDDSERDPLNVLKPRARMTPAPASCSQELPSAEDNSPMASDPLGVVRGGRVNTHAGGTGPEGCRPFAKFI
B7: K1 P12A (peptide)
peptide: fluorenyl-PMASDPLGVVRARARM

What was measured:
[1] = biological target: T1, recombinant mouse α-Klotho (mKlotho); test: Competition binding assay with BLI against immobilized Pep-10-Biotin, mKlotho
[2] = tested on: endogenous hKlotho in HK-2 cell lysate; test: Pull-down assay from HK-2 cell lysate; format: binding, human; details: for selectivity of pull-down by silver stain, HK-2 cell lysate: silver stain of eluents
In short: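 HK-2 cells (Keratinocyte SFM with bovine pituitary extract and EGF; 37 °C, 5% CO2) were scraped and lysed in RIPA with protease inhibitors; 20% kept as input. 200 μg lysate: unlabelled competitor preincubated 15 min, then biotinylated probe 30 min RT. Streptavidin magnetic beads 20 min, PBS washes, 8 M urea elution 30 min. SDS-PAGE, then silver stain or KM2076 western (1:1000, 4 °C overnight; HRP anti-rat; chemiluminescence). Bands quantified by densitometry.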

[3] = biological target: recombinant mouse α-Klotho (mouse) (UniProt O35082); test: affinity selection-mass spectrometry
[4] = biological target: recombinant mouse α-Klotho (mouse) (UniProt O35082); test: BLI
Target sequence in this assay (O35082 35-1014): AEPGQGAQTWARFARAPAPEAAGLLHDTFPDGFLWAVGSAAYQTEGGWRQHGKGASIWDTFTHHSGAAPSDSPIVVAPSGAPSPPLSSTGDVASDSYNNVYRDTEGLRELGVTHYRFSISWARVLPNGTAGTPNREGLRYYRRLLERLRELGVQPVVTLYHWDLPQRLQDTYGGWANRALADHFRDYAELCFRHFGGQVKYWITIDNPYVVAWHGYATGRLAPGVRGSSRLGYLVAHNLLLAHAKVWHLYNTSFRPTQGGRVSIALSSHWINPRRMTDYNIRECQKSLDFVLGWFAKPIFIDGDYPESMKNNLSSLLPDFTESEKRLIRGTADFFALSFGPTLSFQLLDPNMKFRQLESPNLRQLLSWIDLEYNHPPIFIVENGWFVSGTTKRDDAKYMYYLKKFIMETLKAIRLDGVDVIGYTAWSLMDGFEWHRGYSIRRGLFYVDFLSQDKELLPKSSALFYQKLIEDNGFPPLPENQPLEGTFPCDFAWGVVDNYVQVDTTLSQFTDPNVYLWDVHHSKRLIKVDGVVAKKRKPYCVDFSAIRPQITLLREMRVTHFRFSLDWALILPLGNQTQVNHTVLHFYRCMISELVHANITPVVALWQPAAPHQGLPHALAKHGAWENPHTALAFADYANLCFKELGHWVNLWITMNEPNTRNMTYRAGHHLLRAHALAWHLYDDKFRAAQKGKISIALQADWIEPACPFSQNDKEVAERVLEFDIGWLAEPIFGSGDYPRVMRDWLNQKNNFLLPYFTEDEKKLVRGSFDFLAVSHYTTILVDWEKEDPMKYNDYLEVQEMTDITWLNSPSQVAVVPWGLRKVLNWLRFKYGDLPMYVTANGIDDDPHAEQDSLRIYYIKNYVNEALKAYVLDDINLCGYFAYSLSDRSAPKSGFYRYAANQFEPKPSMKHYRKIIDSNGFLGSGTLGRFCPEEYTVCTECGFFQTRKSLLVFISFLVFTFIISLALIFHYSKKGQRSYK

[5] = biological target: recombinant human α-Klotho (human) (UniProt Q9UEF7); test: BLI
Chain of recombinant human α-Klotho (human) (Q9UEF7 34-1012): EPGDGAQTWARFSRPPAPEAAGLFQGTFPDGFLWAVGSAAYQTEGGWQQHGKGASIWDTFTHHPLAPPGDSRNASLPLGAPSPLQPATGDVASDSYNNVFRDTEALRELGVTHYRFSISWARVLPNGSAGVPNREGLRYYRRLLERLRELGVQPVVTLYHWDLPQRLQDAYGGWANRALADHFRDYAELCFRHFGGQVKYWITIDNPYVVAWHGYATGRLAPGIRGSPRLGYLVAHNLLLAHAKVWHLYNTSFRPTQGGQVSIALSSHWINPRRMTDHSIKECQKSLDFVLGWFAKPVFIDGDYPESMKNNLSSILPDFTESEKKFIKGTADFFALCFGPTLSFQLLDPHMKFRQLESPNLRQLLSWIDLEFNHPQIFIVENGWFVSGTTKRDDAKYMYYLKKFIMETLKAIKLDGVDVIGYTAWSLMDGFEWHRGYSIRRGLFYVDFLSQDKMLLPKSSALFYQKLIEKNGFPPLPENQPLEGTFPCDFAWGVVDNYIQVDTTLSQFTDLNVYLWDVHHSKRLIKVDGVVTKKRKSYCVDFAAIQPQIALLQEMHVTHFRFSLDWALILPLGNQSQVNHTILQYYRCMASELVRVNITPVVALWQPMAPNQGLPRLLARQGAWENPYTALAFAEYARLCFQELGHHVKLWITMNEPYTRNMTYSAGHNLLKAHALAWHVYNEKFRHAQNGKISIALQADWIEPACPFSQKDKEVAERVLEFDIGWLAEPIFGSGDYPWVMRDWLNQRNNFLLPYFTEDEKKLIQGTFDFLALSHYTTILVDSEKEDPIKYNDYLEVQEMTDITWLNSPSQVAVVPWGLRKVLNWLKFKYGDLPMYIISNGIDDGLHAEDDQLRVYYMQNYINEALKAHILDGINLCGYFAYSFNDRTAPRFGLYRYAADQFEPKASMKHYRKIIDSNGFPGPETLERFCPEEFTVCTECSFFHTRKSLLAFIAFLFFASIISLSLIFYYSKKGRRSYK

Molecule	Kd [4]	also measured
CSCC[C@H](NC(=O)[C@H](CCCNC(=N)N)NC(=O)[C@H](C)NC(=O)[C@H](CCCNC(=N)N)NC(=O)[C@@H]1CCCN1C(=O)[C@H](CCCNC(=N)N)NC(=O)[C@@H](NC(=O)[C@@H](NC(=O)CNC(=O)[C@H](CC(C)C)NC(=O)[C@@H]1CCCN1C(=O)[C@H](CC(=O)O)NC(=O)[C@H](CO)NC(=O)[C@H](C)NC(=O)[C@H](CCSC)NC(=O)[C@@H]1CCCN1C(=O)CC1c2ccccc2-c2ccccc21)C(C)C)C(C)C)C(N)=O [K1] ({Acetyl(9-fluorenyl)}-PMASDPLGVVRPRARM-NH2)		fold change of competition KD relative to Pep-10 [1]: 89 fold
Biotin-PEG4-PMASDPLGVVRPRAM [Pep-10-Biotin]		selectivity of pull-down by silver stain, HK-2 cell lysate ([2]; 50 nM of biotinylated peptides): not enriched; selectivity of pull-down by silver stain, HK-2 cell lysate ([2]; legend of Figure 4D, 200 nM printed, n = 2): not able to enrich Klotho; Klotho enrichment in pulled-down fraction, HK-2 cell lysate ([2]; western blot, probe at 2 μM, n = 2): minor enrichment; also recorded: moderately enriched
B1	139 nM	recovery yield [3]: 0.5%
B2	19 nM	
B3	9 nM	
B4	5900 nM	
B5	66 nM	
B6		Kd [5]: 151 nM
B7	15 nM	
